The text below walks through data of paper PMC13252795 (International journal for parasitology, 2017).

The structures appear in SMILES notation.

For data set [1], the system named is B. besnoiti tachyzoites (Bb-Spain1) in HFF cells. The data set can be described thus: Transmission electron microscopy of B. besnoiti-infected HFF treated with BKIs. The class given is cell-based, Besnoitia besnoiti. Particulars: 5 μM, HFF cells, 4, 6 and 8 days; listed as BKI-1294.
The subject of data set [2] is B. besnoiti tachyzoites (Bb-Spain1) in Marc-145 cells. The experiment in a line: Short term dose-response assays, EC50 and EC99 determination by qPCR. The class given is cell-based, Besnoitia besnoiti.
For data set [3] the following is noted: cattle; ref Huang et al., 2015; Schaefer et al., 2016; Hulverson et al., 2017; cited from earlier work.
The target in data set [4] is recombinant BbCDPK1 (rBbCDPK1) (Besnoitia besnoiti, UniProt A0A290U7L2). The experiment in a line: BbCDPK1 enzymatic activity inhibition, Kinase-Glo luciferase assay. The class given is biochemical.
Data set [5] concerns Marc-145 cells. The experiment in a line: Mammalian cell toxicity, XTT cell viability assay. The class given is cell-based. As to conditions: uninfected Marc-145 cells, 5 μM, 72 h. The method in brief: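 Exponential-phase Marc-145 cells were seeded at 2 × 10^5 cells/mL together with test compound dissolved in DMSO, in quadruplicate, and grown 72 h at 37 °C in humidified 5% CO2. XTT reagent was then added for 4 h, and […]. Percent growth inhibition was calculated relative to the DMSO vehicle.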

Take `CCOc1ccc2cc(-c3nn(CC4CCN(C)CC4)c4ncnc(N)c34)ccc2c1` [Compound 1294]: the “Effect on ultrastructure of tachyzoites (TEM)” value in data set [1] is given as “formed multinucleated complexes”. In addition, in data set [2] (BKI added at 0 hpi, 3-day proliferation assay, qPCR, Marc-145 cells), the “EC99 (B. besnoiti)” value is 2.38 µM. The EC50 in data set [2] (Besnoitia besnoiti, MARC145, 72 h, read-out: EC50 (B. besnoiti)) was 45 nM. Besides, the Plasma levels achieved result in data set [3] is listed as “up to 5 μM”. For the same compound, the “IC50 values against BbCDPK1 (in words)” value in data set [4] is “lower nanomolar range”. Besides, in data set [5], the “Percentage of cytotoxicity compared to DMSO-treated negative control” value is reported as 5.2%.
